Test [1] addresses Nucleic Acid. Nature of the test: Displacement of methyl green from DNA after 24 hrs by microtiter assay. Type of test: nucleic-acid assay. An outline of the steps: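 Complex: DNA–methyl green reagent (20 mg/100 ml) in 0.05 M Tris-HCl pH 7.5 with 7.5 mM MgSO4, stirred 24 h at 37°. Samples dried from EtOH in wells, then complex added. A630 read at once and after 24 h dark at ambient temperature. Final corrected for initial, normalized to untreated complex. IC50 for 50% decrease by linear regression on semi-log plot; n = 3 to 5.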

Test [2] concerns Calf thymus DNA. Nature of the test: Displacement of ethidium bromide from calf thymus type 1 DNA after 4 hrs by microtiter assay.

In brackets after ≈: the same amount, converted by molar mass.

For orientation: IC50 means the midpoint of a concentration-inhibition curve. A lower IC50 goes with greater potency. Regarding `COC(=O)C(O)(c1cc2c(c3oc([C@]4(C)C[C@@H]4C)cc(=O)c13)C(=O)c1c(ccc([C@H]3C[C@](C)(N(C)C)[C@H](O[C@@H]4C[C@H](OC)[C@H](O)[C@@H](C)O4)[C@H](C)O3)c1O)C2=O)[C@H]1O[C@H](C)[C@@H](O)[C@@H](OC)[C@@H]1O` (some centres not stated) [ALTROMYCIN B], the IC50 in test [1] amounted to 67 µg/mL (≈ 72.5 µM); in test [2], 44 µg/mL (≈ 47.6 µM).

As to `C/C=C\C1OC1(C)c1cc(=O)c2c(C)cc3c(c2o1)C(=O)c1c(O)c([C@H]2C[C@@](C)(N(C)C)[C@H](O)[C@H](C)O2)cc([C@@H]2C[C@H](N(C)C)[C@@H](O)[C@@H](C)O2)c1C3=O` (some centres not stated) [RUBIFLAVIN], the IC50 in test [1] was found to be 17 µg/mL (≈ 23.3 µM); in test [2], 13 µg/mL (≈ 17.8 µM).

Consider `CCOc1ccc(-c2nc3cc(-c4nc5cc(N6CCN(C)CC6)ccc5[nH]4)ccc3[nH]2)cc1`, for which the IC50 turned out to be 37 µg/mL (≈ 81.8 µM) in test [1] and 33 µg/mL (≈ 72.9 µM) in test [2].

Regarding `Cn1cc(NC(=O)c2cc(NC(=O)c3cc(NC=O)cn3C)cn2C)cc1C(=O)NCCC(=N)N` [STALLIMYCIN], the IC50 in test [1] came to 18 µg/mL (≈ 37.4 µM); in test [2], 4.3 µg/mL (≈ 8.93 µM).

As to `COc1cc2c(oc(=O)c3cc(C)cc(OC)c32)c2c([C@@H]3O[C@H](C)[C@H](O)[C@@](C)(O)[C@H]3O)ccc(O)c12` [CHRYSOMYCIN B], in test [1], the IC50 came out at 20 µg/mL (≈ 40.3 µM).

With `C/C=C\C1OC1(C)c1cc(=O)c2c(C)cc3c(c2o1)C(=O)c1c(O)c([C@H]2C[C@](C)(N(C)C)[C@@H](OC(C)=O)[C@@H](C)O2)cc([C@@H]2C[C@H](N(C)C)[C@@H](O)[C@@H](C)O2)c1C3=O` (some centres not stated) [PLURAMYCIN], the IC50 in test [1] turned out to be 51 µg/mL (≈ 66 µM); in test [2] it was 3.6 µg/mL (≈ 4.66 µM).

For the compound `N=C(N)c1ccc(/N=N/Nc2ccc(C(=N)N)cc2)cc1` [DIMINAZENE], the IC50 worked out at 67 µg/mL (≈ 238 µM) in test [1] and 59 µg/mL (≈ 210 µM) in test [2].

On to `COc1c(O)c2c(c3cc(C(=O)N4CCc5c4c(O)c(OC)c4[nH]c(C(=O)N6C[C@H]7C[C@@]78C6=CC(=O)c6[nH]cc(C)c68)cc54)[nH]c13)CCN2C(N)=O` [(+)-CC-1065], for which the IC50 was 62 µg/mL (≈ 88.1 µM) in test [1] and 26 µg/mL (≈ 36.9 µM) in test [2].

With `COc1cccc2c1C(=O)c1c(O)c3c(c(O)c1C2=O)C[C@@](O)(C(C)=O)C[C@@H]3O[C@H]1C[C@H](N)[C@H](O)[C@H](C)O1` [DAUNORUBICIN], the IC50 in test [1] stood at 30 µg/mL (≈ 56.9 µM); in test [2], 2 µg/mL (≈ 3.79 µM).

The record behind these values is ChEMBL document CHEMBL1150052, “A colorimetric microassay for the detection of agents that interact with DNA” (J Nat Prod, 1992).
